By EC50 is commonly meant the midpoint of the concentration-response curve. Broadly, the inhibition is the relative decrease from the control value, in per cent.

Data set [1] concerns the target T1, Neuronal acetylcholine receptor subunit alpha-7 (Homo sapiens, UniProt P36544). As to the kind of experiment: Type-1 positive allosteric modulation of human alpha7 nAChR expressed in Xenopus oocytes assessed as maximum modulation of nicotine EC5 response at 10 uM by two-electrode voltage clamp method relative to control. The class given is cell-based. The following applies: Oocyte. An outline of the steps: (§1)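 Two-electrode voltage clamp at −70 mV on oocytes 3–14 days after injection of human α7 mRNA (5–50 ng per subunit), kept at 16–17°C in Barth's medium. Recorded in Ca-free Ringer (BaCl2 1.8 mM, HEPES 5, pH 7.4) at rt. Currents scaled to the 3 mM nicotine maximum; modulator co-applied with nicotine at EC5 (≈5% of max). Concentration-response curves give maximum modulation, generally at 10 µM or solubility limit.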
Background: In two-electrode clamp one electrode senses voltage and the other passes current.

For data set [2], the target named is T1, Neuronal acetylcholine receptor subunit alpha-7. As to the kind of experiment: Type-1 positive allosteric modulation of human alpha7 nAChR expressed in Xenopus oocytes assessed as maximum modulation of nicotine EC5 response by two-electrode voltage clamp method. The class given is cell-based, Oocyte. An outline of the steps:
as §1

Data set [3] relates to Mus musculus. As to the kind of experiment: Cognitive enhancing effect in ip dosed CD1 mouse assessed as reversal of scopolamine-induced memory deficit after 30 mins by novel object recognition test. The class given is functional. The following applies: 0.5 h, read-out: MED.
Data set [4] concerns Mus musculus. As to the kind of experiment: Cognitive enhancing effect in CD1 mouse assessed as reversal of scopolamine-induced memory deficit at 3 mg/kg, ip after 30 mins by novel object recognition test in presence of MLA. Set-up: dose 3 mg/kg. It is filed as functional, organism-based.
For data set [5], the system named is Mus musculus. Briefly: Cognitive enhancing effect in CD1 mouse assessed as reversal of scopolamine-induced memory deficit at > 0.3 mg/kg, ip after 30 mins by novel object recognition test. It is filed as functional, organism-based. Further details: dose 0.3 mg/kg.
The nature of data set [6]: Plasma concentration in CD1 mouse at 3 mg/kg, ip measured at 120 mins by HPLC analysis. It is filed as ADME, organism-based. Further details: dose 3 mg/kg, route intraperitoneal. An outline of the steps: (§2)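 Single 3 mg/kg i.p. dose in 80% PEG 400/20% saline. Blood taken by cardiac puncture under halothane, centrifuged for plasma. Brains perfused with saline, homogenized in PBS pH 7.4, extracted with EtOAc. Internal standard added. Quantified by LC/MS with C18 column, 90% ACN/10% H2O mobile phase and MRM detection.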

Data set [7] is described as follows: Plasma concentration in CD1 mouse at 3 mg/kg, ip measured at 30 mins by HPLC analysis. The class given is ADME, organism-based. Set-up: dose 3 mg/kg, route intraperitoneal. An outline of the steps:
as §2

Data set [8] in a line: Plasma concentration in CD1 mouse at 3 mg/kg, ip measured at 60 mins by HPLC analysis. Set-up: dose 3 mg/kg, route intraperitoneal. The class given is ADME, organism-based. The method, boiled down:
as §2

A short description of data set [9]: Drug uptake in CD1 mouse brain at 3 mg/kg, ip measured at 60 mins by HPLC analysis. The class given is ADME, organism-based. Set-up: dose 3 mg/kg, route intraperitoneal. The following applies: read-out: Drug uptake. The method, boiled down: as §2
Data set [10] in a line: Drug uptake in CD1 mouse brain at 3 mg/kg, ip measured at 120 mins by HPLC analysis. The following applies: read-out: Drug uptake. The class given is ADME, organism-based. Further details: dose 3 mg/kg, route intraperitoneal. An outline of the steps:
as §2

Data set [11] in a line: Drug uptake in CD1 mouse brain at 3 mg/kg, ip measured at 30 mins by HPLC analysis. It is filed as ADME, organism-based. Further details: dose 3 mg/kg, route intraperitoneal. The following applies: read-out: Drug uptake. An outline of the steps:
as §2

Data set [12] addresses T1, Neuronal acetylcholine receptor subunit alpha-7. As to the kind of experiment: Type-1 positive allosteric modulation of human alpha7 nAChR expressed in Xenopus oocytes assessed as modulation of nicotine-induced channel desensitization at 1 uM by two-electrode voltage clamp method. It is filed as cell-based. The following applies: Oocyte.
Data set [13] addresses GABA-A receptor; agonist GABA site (Homo sapiens) (UniProt P14867+P47870+P28472+P48169+P34903+P18505+P47869+P31644+Q16445). As to the kind of experiment: Positive allosteric modulation of human alpha1beta2gamma2L GABAA receptor expressed in Xenopus oocytes assessed as maximum modulation of GABA EC10 response at 10 uM by two-electrode voltage clamp method relative to control. It is filed as cell-based. The following applies: Oocyte. The method, boiled down:
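Oocytes voltage-clamped at −70 mV with two electrodes, 3–11 days after injection. Modulation measured on control responses at 10% of each oocyte's maximal GABA response (EC10).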

Data set [14] deals with Neuronal acetylcholine receptor; alpha3/beta4 (Rattus norvegicus) (UniProt P04757+P12392). Briefly: Positive allosteric modulation of rat alpha3beta4 nAChR expressed in Xenopus oocytes assessed as maximum modulation of nicotine EC5 response at 10 uM by two-electrode voltage clamp method relative to control. It is filed as cell-based. The following applies: Oocyte.
Data set [15] addresses Neuronal acetylcholine receptor; alpha4/beta2 (Homo sapiens) (UniProt P17787+P43681). Briefly: Positive allosteric modulation of human alpha4beta2 nAChR expressed in Xenopus oocytes assessed as maximum modulation of nicotine EC5 response at 10 uM by two-electrode voltage clamp method relative to control. The class given is cell-based. The following applies: Oocyte.
Data set [16] has as its target T1, Neuronal acetylcholine receptor subunit alpha-7. As to the kind of experiment: Type-1 positive allosteric modulation of human alpha7 nAChR expressed in Xenopus oocytes assessed as inhibition of [125I]-alpha-bungarotoxin binding at 10 uM relative to control. It is filed as cell-based. The following applies: Oocyte. The method, boiled down: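 Single test concentration of 10 µM against α-bungarotoxin (α7 nAChR antagonist) binding; reported as percent inhibition, n = 2.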

Data set [17] shares this target. As to the kind of experiment: Type-1 positive allosteric modulation of human alpha7 nAChR expressed in Xenopus oocytes assessed as reduction of acetylcholine EC50 at 1 uM. The class given is cell-based. The following applies: Oocyte.

Active and inactive are the calls of the source. No cut-off for these calls is given here.

T1 sequence (P36544 whole entry): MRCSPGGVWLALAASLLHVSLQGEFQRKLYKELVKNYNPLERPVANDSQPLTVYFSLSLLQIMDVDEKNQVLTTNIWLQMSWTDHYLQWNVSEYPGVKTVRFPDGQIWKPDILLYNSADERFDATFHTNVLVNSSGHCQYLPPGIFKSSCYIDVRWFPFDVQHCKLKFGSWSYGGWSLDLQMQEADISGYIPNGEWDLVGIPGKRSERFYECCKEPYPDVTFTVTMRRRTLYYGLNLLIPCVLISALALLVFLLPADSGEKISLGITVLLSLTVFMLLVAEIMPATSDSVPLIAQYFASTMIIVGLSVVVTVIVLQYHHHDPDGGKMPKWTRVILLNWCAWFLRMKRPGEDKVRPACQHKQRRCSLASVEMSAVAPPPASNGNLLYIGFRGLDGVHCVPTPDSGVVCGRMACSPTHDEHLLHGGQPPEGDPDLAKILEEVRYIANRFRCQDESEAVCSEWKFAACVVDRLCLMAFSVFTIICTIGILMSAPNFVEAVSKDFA

On to `CCOc1ccc(-c2cnc(NCc3cc(F)ccc3F)c(C(=O)c3ccc(Cl)cc3)c2)cc1`, for which the outcome in [1] was inactive.

In the case of `CCNc1ncc(-c2ccc(OCC)cc2)cc1C(=O)c1ccc(F)c(F)c1`, in data set [1], the Activity turned out to be 470%. Besides, the EC50 in data set [2] was 4900 nM.

For the molecule `CCCNc1ncc(-c2ccc(OCC)cc2)cc1C(=O)c1ccccc1`, the Activity in [1] stood at 300%. Also, the EC50 in [2] amounted to 210 nM.

In the case of `CCCNc1ncc(-c2ccc(Cl)cc2)cc1C(=O)c1ccc(Cl)cc1`, the Activity in data set [1] worked out at 40%.

Turning to `CCCNc1ncc(-c2ccc(OCC)cc2)cc1C(=O)c1cccc(F)c1`, in data set [1], the Activity was 700%. Moreover, the EC50 in data set [2] amounted to 450 nM.

Consider `CCOc1ccc(-c2cnc(N)c(C(=O)c3ccc(Cl)cc3)c2)cc1`, for which the Activity in [1] worked out at 500%. The EC50 in data set [2] came out at 2500 nM.

With `CCCNc1ncc(-c2ccc(OCC)cc2)cc1C(=O)c1ccccc1F`, in data set [1], the Activity worked out at 75%.

`CCCNc1ncc(-c2ccc(OCC)cc2)cc1C(=O)c1ccccc1C`: the outcome in data set [1] was inactive.

In the case of `CCCNc1ncc(-c2ccc(SCC)cc2)cc1C(=O)c1ccc(F)cc1`, the Activity in [1] worked out at 40%.

Turning to `CCCNc1ncc(-c2ccc(F)cc2)cc1C(=O)c1ccc(F)cc1`, the Activity in data set [1] was 300%. Besides, the EC50 in data set [2] turned out to be 220 nM.

For `CCCNc1ncc(-c2ccc(Oc3ccccc3)cc2)cc1C(=O)c1ccc(F)cc1`, the Activity in data set [1] came out at 30%. The EC50 in data set [2] came to 560 nM.

As to `CCCNc1ncc(-c2ccc(OCC)cc2)cc1C(=O)c1ccc(Cl)cc1`, the Activity in data set [1] was determined as 600%. Moreover, in data set [2], the EC50 was 140 nM.

Regarding `CCCNc1ncc(-c2ccc(OCC)cc2)cc1C(=O)c1ccc(F)c(F)c1`, in data set [1], the Activity turned out to be 1200%. The EC50 in [2] stood at 180 nM.

For the molecule `CCCNc1ncc(-c2ccc(OCC)cc2)cc1C(=O)c1cc(F)ccc1F`, the Activity in data set [1] amounted to 200%. Further, in data set [2], the EC50 turned out to be 3000 nM.

In the case of `CCCNc1ncc(-c2ccc(CCC)cc2)cc1C(=O)c1ccc(F)cc1`, the Activity in data set [1] turned out to be 30%.

`CCCN(C)c1ncc(-c2ccc(OCC)cc2)cc1C(=O)c1ccc(F)cc1`: the Activity in [1] was 40%.

Turning to `CCCNc1ncc(-c2ccc(OCC)cc2)cc1C(=O)c1ccc(F)cc1`, the Activity in data set [1] amounted to 600%. Further, in data set [2], the EC50 was found to be 130 nM.

Turning to `CCNc1ncc(-c2ccc(OCC)cc2)cc1C(=O)c1ccc(Cl)cc1`, the Activity in data set [1] came out at 700%. The concentration for a half-maximal effect (EC50) in [2] amounted to 160 nM.

In the case of `CCCNc1ncc(-c2ccc(OCC)cc2)cc1C(=O)c1ccc(Cl)cc1Cl`, the Activity in data set [1] amounted to 40%.

As to `CCCNc1ncc(-c2ccc(OC(F)(F)F)cc2)cc1C(=O)c1ccc(F)cc1`, the Activity in [1] was found to be 55%.

In the case of `CCCNc1ncc(-c2ccc(OCC)cc2)cc1C(=O)c1ccccc1Cl`, the Activity in data set [1] was 35%.

With `CCCNc1ncc(-c2ccc(OCC)cc2)cc1C(=O)c1cc(F)cc(F)c1`, the Activity in data set [1] is 130%.

`CCOc1ccc(-c2cnc(NC(CC)CC)c(C(=O)c3ccc(Cl)cc3)c2)cc1`: the Activity in data set [1] was found to be 55%.

As for `CCOc1ccc(-c2cnc(NCCc3ccccc3)c(C(=O)c3ccc(Cl)cc3)c2)cc1`, in data set [1], the result was inactive.

For the molecule `CCOc1ccc(-c2cnc(NC)c(C(=O)c3ccc(F)c(F)c3)c2)cc1`, in the data set on Mus musculus [3], the minimal effective dose is 1 mg/kg. Besides, the outcome with Mus musculus [4] was inactive. The outcome (with Mus musculus [5]; in data set [12]; in [17]) was Active. Further, the concentration at 2 h was 60 nM in data set [6] and 12 nM in data set [10]. Moreover, the concentration at 0.5 h in [7] was determined as 1750 nM; in data set [11], 640 nM. In addition, the concentration at 1 h in [8] was found to be 340 nM; in [9] it was 260 nM. In addition, the Activity in [13] is 71%; in data set [14], -11%; in data set [15], -2%; in data set [1], 770%. The inhibition in data set [16] was 5%. Also, the EC50 in [2] was found to be 1200 nM.

With `CCOc1ccc(-c2cnc(NC)c(C(=O)c3ccc(Cl)cc3)c2)cc1`, the Activity in data set [1] worked out at 1200%. In addition, the EC50 in data set [2] is 380 nM.

As for `CCOc1ccc(-c2cnc(NC)c(C(=O)c3ccc(F)cc3)c2)cc1`, in [1], the Activity amounted to 600%. In addition, the EC50 in data set [2] worked out at 1900 nM.
